Results taken from ChEMBL document CHEMBL3397004, “Furan-based acetylating agent for the chemical modification of proteins” (Bioorg Med Chem, 2015).
Activity calls are given as the source filed them. The rule behind the calls is not given here.

Columns and labels:
[1] = target: Cytochrome c (Bos taurus) (UniProt P62894); assay: Induction of chemical modification in bovine heart cytochrome c in phosphate buffer assessed as disappearance of peak at 530 nm and appearance of new peaks at 522 and 551 nm at pH 7.4 after overnight incubation by UV-vis spectrophotometry
Outline: (§1)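 Cytochrome c (50 µM) incubated overnight at 37 °C, pH 7.4, with 2 mM BAMF or 2 mM aspirin in phosphate buffer. UV–vis spectra recorded about 350–600 nm (Soret and Q-band region) and compared with native protein.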

[2] = target: Cytochrome c (Bos taurus) (UniProt P62894); assay: Induction of chemical modification in bovine heart cytochrome c in phosphate buffer assessed as appearance of new peak at 414 nm at 2 mM at pH 7.4 after overnight incubation by UV-vis spectrophotometry; outline: as §1
[3] = target: Cytochrome c (Bos taurus) (UniProt P62894); assay: Induction of chemical modification in bovine heart cytochrome c tertiary structure in phosphate buffer assessed as intact band at 695 nm at pH 7.4 after overnight incubation by UV-vis spectrophotometry
Outline: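 Cytochrome c modified overnight at 37 °C in 50 mM phosphate pH 7.4 with BAMF. UV–vis absorbance scanned 600–800 nm to monitor the 695 nm Met-80–heme ligand band, compared with native protein.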

[4] = target: Cytochrome c (Bos taurus) (UniProt P62894); assay: Induction of chemical modification in bovine heart cytochrome c in phosphate buffer assessed as adduct formation at heme center at 2 mM at pH 7.4 after 1 hr by UV-vis spectrophotometry
Outline: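 Cytochrome c treated with 2 mM acetylating agent in phosphate buffer pH 7.4. Heme redox/reduction kinetics followed by absorbance at 550 nm over 1 h, with aspirin at 2 mM as the reference acetylating agent.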

[5] = target: Cytochrome c (Bos taurus) (UniProt P62894); assay: Induction of chemical modification in bovine heart cytochrome c assessed as change in negative peaks of at 282 nm and 289 nm of tyrosyl side chains at 0.3 to 1.2 mM by circular dichroism analysis
[6] = target: Cytochrome c (Bos taurus) (UniProt P62894); assay: Induction of chemical modification in bovine heart cytochrome c tertiary structure assessed as effect on adduct formation at 0.3 to 1.2 mM by circular dichroism analysis
[7] = target: Lysozyme C (Gallus gallus) (UniProt P00698); assay: Induction of chemical modification in chicken egg white lysozyme tertiary structure assessed as effect on adduct formation at 0.3 to 1.2 mM by circular dichroism analysis
[8] = target: Cytochrome c (Bos taurus) (UniProt P62894); assay: Induction of chemical modification in bovine heart cytochrome c assessed as exposure of hydrophobic core at 0.3 to 1.2 mM by ANS staining-based fluorescence assay
Outline: (§2)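 Proteins (50 µM) modified overnight at 37 °C with BAMF (0.3–1.2 mM) in 50 mM phosphate pH 7.4, then measured at 5 µM. ANS was used at 16-fold over protein. Excitation 360 nm, emission 400–600 nm, slits 10 nm, 3 mm quartz cell. Blanks subtracted, each spectrum at least three times.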

[9] = target: Lysozyme C (Gallus gallus) (UniProt P00698); assay: Induction of chemical modification in chicken egg white lysozyme assessed as exposure of hydrophobic core at 0.3 to 1.2 mM by ANS staining-based fluorescence assay; outline: as §2
[10] = target: Cytochrome c (Bos taurus) (UniProt P62894); assay: Induction of chemical modification in bovine heart cytochrome c assessed as denaturation temperature at 0.3 mM by UV-vis spectrophotometry (Tm = 56.5 +/- 0.1 degC)
[11] = target: Cytochrome c (Bos taurus) (UniProt P62894); assay: Induction of chemical modification in bovine heart cytochrome c assessed as denaturation temperature at 0.6 mM by UV-vis spectrophotometry (Tm = 56.5 +/- 0.1 degC)
[12] = target: Cytochrome c (Bos taurus) (UniProt P62894); assay: Induction of chemical modification in bovine heart cytochrome c assessed as denaturation temperature at 0.9 mM by UV-vis spectrophotometry (Tm = 56.5 +/- 0.1 degC)
[13] = target: Cytochrome c (Bos taurus) (UniProt P62894); assay: Induction of chemical modification in bovine heart cytochrome c assessed as denaturation temperature at 1.2 mM by UV-vis spectrophotometry (Tm = 56.5 +/- 0.1 degC)
[14] = target: Lysozyme C (Gallus gallus) (UniProt P00698); assay: Induction of chemical modification in chicken egg white lysozyme assessed as effect on enzyme activity at 0.3 to 1.2 mM by UV-vis spectrophotometry
Outline: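 Lysozyme (50 µM) modified overnight at 37 °C with 0.3, 0.6, 0.9 or 1.2 mM BAMF in 50 mM phosphate pH 7.4. Hydrolytic activity read turbidimetrically as the fall in A450 of a bacterial cell suspension over 1500 s. Specific activity plotted against BAMF concentration.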

[15] = target: Cytochrome c (Bos taurus) (UniProt P62894); assay: Induction of chemical modification in bovine heart cytochrome c assessed as additional peaks at 1.2 mM at pH 7.4 by ESI-MS spectroscopic technique
[16] = target: Cytochrome c (Bos taurus) (UniProt P62894); assay: Induction of chemical modification in bovine heart cytochrome c in phosphate buffer assessed as appearance of new peak at 413 nm at 2 mM at pH 7.4 after overnight incubation by UV-vis spectrophotometry; outline: as §1

Sequence of Cytochrome c (Bos taurus) (P62894 whole entry): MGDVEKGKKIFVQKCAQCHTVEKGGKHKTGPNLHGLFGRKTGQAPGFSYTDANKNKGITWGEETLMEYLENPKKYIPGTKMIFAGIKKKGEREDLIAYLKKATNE
Sequence of Lysozyme C (Gallus gallus) (P00698 whole entry): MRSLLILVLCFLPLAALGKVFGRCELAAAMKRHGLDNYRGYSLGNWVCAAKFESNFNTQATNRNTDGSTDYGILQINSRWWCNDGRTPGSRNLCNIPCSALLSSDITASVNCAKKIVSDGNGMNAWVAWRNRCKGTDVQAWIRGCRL

Row | Compound | Activity [1] | Activity [2] | Activity [3] | Activity [4] | Activity [5] | Activity [6] | Activity [7] | Activity [8] | Activity [9] | Tm [10] [°C] | Tm [11] [°C] | Tm [12] [°C] | Tm [13] [°C] | Activity [14] | Activity [15] | Activity [16]
1 | CC(=O)OCc1ccc(COC(C)=O)o1 | Active | Active | inactive | Active | inactive | inactive | inactive | inactive | inactive | 54.8 | 54.7 | 53.8 | 53 | inactive | Active | –
2 | CC(=O)Oc1ccccc1C(=O)O | – | – | – | – | – | – | – | – | – | – | – | – | – | – | – | Active
